The values below come from ChEMBL document CHEMBL3797137, “New ligands of the ghrelin receptor based on the 1,2,4-triazole scaffold by introduction of a second chiral center” (Bioorg Med Chem Lett, 2016).

For assay [1], the target named is T1, Growth hormone secretagogue receptor type 1 (Homo sapiens, UniProt Q92847). The experiment in a line: Antagonist activity at human GHS-R1a expressed in HEK293T cells assessed as inhibition of ghrelin-induced stimulation after 45 mins by HTRF-based IP3 turnover assay. Particulars: HEK-293T. It is filed as functional, cell-based. (In TR-FRET formats the signal depends on donor and acceptor labels being close together.)

For assay [2], the target named is T1, Growth hormone secretagogue receptor type 1. The experiment in a line: Competitive binding affinity to human SNAP-tagged GHS-R1a expressed in HEK293T cells incubated at 4 degC for 3 hrs or at room temperature for 1 hr by Tag-lite assay. It is filed as cell-based, HEK-293T. The method in brief:
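Tag-lite binding measured by FRET between terbium cryptate attached to SNAP-tag-fused GHS-R1a and a red fluorescent high-affinity ghrelin ligand. Ki obtained from the fluorescent binding data.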

T1 sequence (Q92847 whole entry): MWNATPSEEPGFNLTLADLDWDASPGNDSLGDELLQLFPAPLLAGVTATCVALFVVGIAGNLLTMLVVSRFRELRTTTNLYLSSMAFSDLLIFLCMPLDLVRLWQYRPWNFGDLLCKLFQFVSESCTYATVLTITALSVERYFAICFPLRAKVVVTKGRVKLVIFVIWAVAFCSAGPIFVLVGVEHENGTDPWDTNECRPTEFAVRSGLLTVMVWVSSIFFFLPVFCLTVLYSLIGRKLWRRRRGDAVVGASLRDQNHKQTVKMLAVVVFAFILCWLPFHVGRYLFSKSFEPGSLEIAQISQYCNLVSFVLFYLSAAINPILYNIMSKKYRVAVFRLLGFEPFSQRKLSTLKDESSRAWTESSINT

`COc1ccc(Cn2c([C@@H](Cc3c[nH]c4ccccc34)NC(=O)CO)nnc2[C@@H](Cc2c[nH]c3ccccc23)NC(=O)[C@H](CC(C)C)NC(=O)[C@H](CC(C)C)NC(C)=O)cc1`: the Emax in assay [1] was determined as 0%. Besides, in assay [2], affinity was put at a Ki of 3 nM.

As a reminder, the Ki is a dissociation constant, usually derived from enzyme kinetics or from competition with a known ligand.
